Measured values published in ChEMBL document CHEMBL3352534, “A prodrug strategy for the oral delivery of a poorly soluble HCV NS5B thumb pocket 1 polymerase inhibitor using self-emulsifying drug delivery systems (SEDDS)” (Bioorg Med Chem Lett, 2015).
≈ marks a conversion by molar mass, not a printed value.

Experiments:
Plasma [1] = experiment: Prodrug conversion in human plasma assessed as half life
Plasma [2] = experiment: Prodrug conversion in rat plasma assessed as half life; assay type: ADME, cell-free
Outline: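 Rat plasma (from centrifuged whole blood) was incubated with 2 µM compound at 37 °C. Samples were quenched 1:3 with acetonitrile/methanol 1:1, centrifuged and analysed by HPLC-PDA. Half-life was taken as 0.693/first-order rate of loss of the starting compound.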

[3] = Prodrug conversion in simulated gastric fluid assessed as half life; assay type: ADME; details: simulated gi fluid
Outline: (§1)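 Incubations used 2 µM compound at 37 °C in either SGF (0.2% NaCl/HCl, pH 1.2, pepsin 3.2 mg/mL) or SIF (KH2PO4/NaOH, pH 7.5, pancreatin 10 mg/mL). Samples were quenched 1:2 with acetonitrile/methanol 1:1 and analysed by HPLC. t1/2 = 0.693/first-order disappearance rate.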

Intestine = experiment: Prodrug conversion in rat intestinal microsomes assessed as half life
[4] = Prodrug conversion in simulated intestinal fluid assessed as half life; assay type: ADME; details: simulated gi fluid; outline: as §1
Liver microsome [5] = experiment: Prodrug conversion in rat liver microsomes assessed as half life
[6] = Prodrug conversion in human intestinal microsomes assessed as half life
Liver microsome [7] = experiment: Prodrug conversion in human liver microsomes assessed as half life
[8] = Prodrug solubility in capmul; assay type: ADME
[9] = Prodrug solubility in solutol; assay type: ADME
[10] = Prodrug solubility in Labrasol; assay type: ADME
[11] = Dissociation constant, pKa of the compound; assay type: physicochemical
Rattus norvegicus [12] = experiment: (§2) Cmax in rat plasma at 10 mg/kg, po using 10.6% PEG400, 5.4% Cremophor EL, 2.6% Labrasol, 1.4% Capmul MCM in water (80%) vehicle; assay type: ADME, organism-based; design: dose 10 mg/kg, route oral; details: in vivo, BLD = below limit of detection
Outline: (§3)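 Fasted rats were given a single 10 mg/kg oral dose, with n = 3 per dose and route. Plasma was extracted by solid-phase extraction. Analysis used HPLC with diode-array UV (200–400 nm, peak height at best S/N) or LC/MS. Calibration standards were made in blank plasma, with LOQ 7–14 ng/mL. Parameters came from noncompartmental analysis.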

Rattus norvegicus [13] = experiment: (§4) AUC in rat plasma at 10 mg/kg, po using 10.6% PEG400, 5.4% Cremophor EL, 2.6% Labrasol, 1.4% Capmul MCM in water (80%) vehicle; assay type: ADME, organism-based; design: dose 10 mg/kg, route oral; details: in vivo, BLD = below limit of detection; outline: as §3
Rattus norvegicus [14] = experiment: Cmax in rat plasma assessed as (E)-3-(4-(1-(2-(5-chloropyrimidin-2-yl)-3-cyclopentyl-1-methyl-1H-indole-6-carboxamido)cyclobutanecarboxamido)-2-ethoxyphenyl)acrylic acid at 10 mg/kg, po using 10.6% PEG400, 5.4% Cremophor EL, 2.6% Labrasol, 1.4% Capmul MCM in water (80%) vehicle; assay type: ADME, organism-based; design: dose 10 mg/kg, route oral; details: in vivo; outline: as §3
Rattus norvegicus [15] = experiment: AUC in rat plasma assessed as (E)-3-(4-(1-(2-(5-chloropyrimidin-2-yl)-3-cyclopentyl-1-methyl-1H-indole-6-carboxamido)cyclobutanecarboxamido)-2-ethoxyphenyl)acrylic acid at 10 mg/kg, po using 10.6% PEG400, 5.4% Cremophor EL, 2.6% Labrasol, 1.4% Capmul MCM in water (80%) vehicle; assay type: ADME, organism-based; design: dose 10 mg/kg, route oral; details: in vivo; outline: as §3
[16] = (§5) Cmax in rat plasma at 10 mg/kg, po using 0.5% Methyl cellulose, 0.3% Tween-80, 1% N-methylpyrrolidone in water vehicle; assay type: ADME, organism-based; design: dose 10 mg/kg, route oral; details: plasma; outline: as §3
[17] = (§6) AUC in rat plasma at 10 mg/kg, po using 0.5% Methyl cellulose, 0.3% Tween-80, 1% N-methylpyrrolidone in water vehicle; assay type: ADME, organism-based; design: dose 10 mg/kg, route oral; details: plasma; outline: as §3
Rattus norvegicus [18] = experiment: Cmax in rat plasma assessed as (E)-3-(4-(1-(2-(5-chloropyrimidin-2-yl)-3-cyclopentyl-1-methyl-1H-indole-6-carboxamido)cyclobutanecarboxamido)-2-ethoxyphenyl)acrylic acid at 10 mg/kg, po using 0.5% Methyl cellulose, 0.3% Tween-80, 1% N-methylpyrrolidone in water vehicle; assay type: ADME, organism-based; design: dose 10 mg/kg, route oral; details: in vivo; outline: as §3
Rattus norvegicus [19] = experiment: AUC in rat plasma assessed as (E)-3-(4-(1-(2-(5-chloropyrimidin-2-yl)-3-cyclopentyl-1-methyl-1H-indole-6-carboxamido)cyclobutanecarboxamido)-2-ethoxyphenyl)acrylic acid at 10 mg/kg, po using 0.5% Methyl cellulose, 0.3% Tween-80, 1% N-methylpyrrolidone in water vehicle; assay type: ADME, organism-based; design: dose 10 mg/kg, route oral; details: in vivo; outline: as §3
[20] = Solubility of the compound at pH 6.8; assay type: physicochemical; details: buffer
[21] = Prodrug solubility in PEG400; assay type: ADME
Rattus norvegicus [22] = experiment: as §5; assay type: ADME, organism-based; design: dose 10 mg/kg, route oral; details: in vivo, BLD = below limit of detection; outline: as §3
Rattus norvegicus [23] = experiment: as §6; assay type: ADME, organism-based; design: dose 10 mg/kg, route oral; details: in vivo, BLD = below limit of detection; outline: as §3
[24] = as §2; assay type: ADME, organism-based; design: dose 10 mg/kg, route oral; details: plasma; outline: as §3
[25] = as §4; assay type: ADME, organism-based; design: dose 10 mg/kg, route oral; details: plasma; outline: as §3

| Structure (SMILES) | t1/2 (Plasma [1]) [h] | t1/2 (Plasma [2]) [h] | t1/2 [3] [h] | t1/2 (Intestine) [h] | t1/2 [4] [h] | t1/2 (Liver microsome [5]) [h] | t1/2 [6] [h] | t1/2 (Liver microsome [7]) [h] | solubility [8] [mg/mL] | solubility [9] [mg/mL] | solubility [10] [mg/mL] | pKa [11] | Cmax (Rattus norvegicus [12]) | AUC (Rattus norvegicus [13]) | Cmax (Rattus norvegicus [14]) [nM] | AUC (Rattus norvegicus [15]) [µM·h] | solubility [21] [mg/mL] | other results |
| --- | --- | --- | --- | --- | --- | --- | --- | --- | --- | --- | --- | --- | --- | --- | --- | --- | --- | --- |
| CCOc1cc(NC(=O)C2(NC(=O)c3ccc4c(C5CCCC5)c(-c5ncc(Cl)cn5)n(C)c4c3)CCC2)ccc1/C=C/C(=O)OCCN(C)C | > 5 | 1.4 | 1.82 | 1.47 | 6.6 | 0.317 | > 5 | 1.5 | < 100 | < 100 | < 100 | 7.7 | BLD | BLD | 1600 | 10.1 |  |  |
| CCOc1cc(NC(=O)C2(NC(=O)c3ccc4c(C5CCCC5)c(-c5ncc(Cl)cn5)n(C)c4c3)CCC2)ccc1/C=C/C(=O)OCC(=O)N1CCN(C)CC1 |  |  |  |  |  | 0.15 |  | 0.35 | < 100 | < 100 | < 100 | 6.6 | BLD | BLD | 260 | 1.5 |  |  |
| CCOc1cc(NC(=O)C2(NC(=O)c3ccc4c(C5CCCC5)c(-c5ncc(Cl)cn5)n(C)c4c3)CCC2)ccc1/C=C/C(=O)OCOP(=O)(O)O |  |  | 1.3 | 0.083 |  | 0.15 | 0.467 | 0.167 |  |  |  |  |  |  |  |  |  | Cmax [16]: 50 nM; AUC [17]: 0.09 µM·h; Cmax (Rattus norvegicus [18]): 4200 nM; AUC (Rattus norvegicus [19]): 14.5 µM·h; solubility [20]: 0.14 mg/mL (≈ 0.186 mM) |
| CCOc1cc(NC(=O)C2(NC(=O)c3ccc4c(C5CCCC5)c(-c5ncc(Cl)cn5)n(C)c4c3)CCC2)ccc1/C=C/C(=O)OCC(=O)NC |  |  |  |  |  | 0.5 |  | 0.567 | < 200 | < 200 | 200 (≈ 280 mM) |  |  |  |  |  | > 200 |  |
| CCOc1cc(NC(=O)C2(NC(=O)c3ccc4c(C5CCCC5)c(-c5ncc(Cl)cn5)n(C)c4c3)CCC2)ccc1/C=C/C(=O)OCOP(=O)(O)OC(C)(C)C |  |  |  |  |  | 0.13 |  | 1.48 |  |  |  |  |  |  |  |  |  | Cmax (Rattus norvegicus [22]): BLD; AUC (Rattus norvegicus [23]): BLD; Cmax (Rattus norvegicus [18]): 80 nM; AUC (Rattus norvegicus [19]): 0.49 µM·h; solubility [20]: 0.781 mg/mL (≈ 0.966 mM) |
| CCOc1cc(NC(=O)C2(NC(=O)c3ccc4c(C5CCCC5)c(-c5ncc(Cl)cn5)n(C)c4c3)CCC2)ccc1/C=C/C(=O)OCC(=O)N1CCOCC1 | > 5 | 1.83 | 0.85 | 1.27 | 3.17 | 0.733 | 3.42 | 0.8 | < 15 | < 15 | < 30 |  | BLD | BLD | 4000 | 19.3 |  |  |
| CCOc1cc(NC(=O)C2(NC(=O)c3ccc4c(C5CCCC5)c(-c5ncc(Cl)cn5)n(C)c4c3)CCC2)ccc1/C=C/C(=O)OCC(=O)N(C)C(C)C |  |  |  |  |  | 0.267 |  | 0.65 | < 200 | < 200 | < 200 |  |  |  |  |  | > 200 |  |
| CCOc1cc(NC(=O)C2(NC(=O)c3ccc4c(C5CCCC5)c(-c5ncc(Cl)cn5)n(C)c4c3)CCC2)ccc1/C=C/C(=O)OCCN1CCOCC1 | > 5 | 1.6 | 0.333 | 3.5 | 4.28 | 0.583 | 15.2 | 0.917 | < 30 | < 60 | < 60 | 5.7 |  |  | 7200 | 35.2 |  | Cmax [24]: 70 nM; AUC [25]: 0.2 µM·h |
| CCOc1cc(NC(=O)C2(NC(=O)c3ccc4c(C5CCCC5)c(-c5ncc(Cl)cn5)n(C)c4c3)CCC2)ccc1/C=C/C(=O)OC | > 5 | > 5 | 2.5 | 1.82 | 6.87 | 1.63 | 9.07 | 12.7 |  |  |  |  |  |  | 5200 | 30.7 |  | Cmax [16]: 10 nM; AUC [17]: 0.07 µM·h; Cmax (Rattus norvegicus [18]): 510 nM; AUC (Rattus norvegicus [19]): 5.7 µM·h; Cmax [24]: 840 nM; AUC [25]: 2.6 µM·h |
| CCOc1cc(NC(=O)C2(NC(=O)c3ccc4c(C5CCCC5)c(-c5ncc(Cl)cn5)n(C)c4c3)CCC2)ccc1/C=C/C(=O)OCCN1CCN(C)CC1 |  |  |  |  |  | 0.217 |  | 1.85 |  | < 100 | < 100 | 7.7 | BLD | BLD | 1200 | 7.9 |  |  |
| CCOc1cc(NC(=O)C2(NC(=O)c3ccc4c(C5CCCC5)c(-c5ncc(Cl)cn5)n(C)c4c3)CCC2)ccc1/C=C/C(=O)OCCN1CCCC1 |  |  |  |  |  |  |  |  | < 60 | < 100 | < 60 | 7.7 | BLD | BLD | 1100 | 6.5 |  |  |
| CCOc1cc(NC(=O)C2(NC(=O)c3ccc4c(C5CCCC5)c(-c5ncc(Cl)cn5)n(C)c4c3)CCC2)ccc1/C=C/C(=O)OCC(=O)N1CCCC1 |  |  |  |  |  | 1.47 |  | 1.65 | < 200 | 200 (≈ 265 mM) | 200 (≈ 265 mM) |  |  |  |  |  | > 200 |  |
| CCOc1cc(NC(=O)C2(NC(=O)c3ccc4c(C5CCCC5)c(-c5ncc(Cl)cn5)n(C)c4c3)CCC2)ccc1/C=C/C(=O)OCC(N)=O |  |  | 0.6 |  |  | 0.383 |  | 0.983 | < 200 | 200 (≈ 286 mM) | > 200 |  |  |  | 4400 | 16.7 | > 200 | Cmax [24]: 40 nM; AUC [25]: 0.13 µM·h |
